Broadly, the Kd is the constant that tells how readily two partners part at equilibrium. A low value points to a tighter complex.

Here are results for six compounds from ChEMBL document CHEMBL1811902, “Thermodynamic and biological evaluation of a thrombin binding aptamer modified with several unlocked nucleic acid (UNA) monomers and a 2'-C-piperazino-UNA monomer” (Bioorg Med Chem, 2011).

In series [1] the test system is Plasma. As to the kind of experiment: Anticoagulant activity in human plasma assessed as time required for clot formation at 0.33 mM at 37 degC. Type of series: functional. The procedure, abridged: (§1)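 Pooled citrate plasma from four healthy donors. Thrombin reagent pre-incubated with aptamer at 0.33 mM for 5 min, then mixed with an equal volume of plasma. Clotting time (thrombin time, seconds) read at 37 °C on an automated coagulation analyser. Antithrombin effect taken as the extra clotting time over a water-added reference.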

The subject of series [2] is Plasma. As to the kind of experiment: Anticoagulant activity in human plasma assessed as time required for clot formation in presence of compound minus time required for clot formation in absence of compound at 0.33 mM at 37 degC. Type of series: functional. The procedure, abridged:
as §1

The nature of series [3]: Thermodynamic stability in pH 7.0 buffer containing 100 mM Kcl, 10 mM sodium cacodylate. Format: physicochemical. The procedure, abridged:
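UV melting at 295 nm over 5–95 °C at 0.2 °C/min. Samples annealed 5 min at 80 °C, then slowly cooled. Nine strand concentrations spanning 10^-5–10^-6 M, set from absorbance above 80 °C. Heating and cooling profiles recorded. Thermodynamic parameters from non-linear fitting of melting curves with a unimolecular transition model.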

The target in a further series is Prothrombin (Homo sapiens, UniProt P00734). In words: Binding affinity to thrombin at 37 degC by isothermal titration calorimetry. The method, boiled down:
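ITC at 37 °C. One 0.2 µL pre-injection, discarded, then 19 × 2 µL injections. Heat of dilution from aptamer-into-buffer injections subtracted.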

As for `Cc1cn([C@H]2C[C@H](OP(N)(=O)OC[C@@H]3C[C@@H](OP(N)(=O)OC[C@H]4O[C@@H](n5cnc6c(=O)[nH]c(N)nc65)C[C@@H]4OP(N)(=O)OC[C@H](COP(N)(=O)OC[C@H]4O[C@@H](n5cnc6c(=O)[nH]c(N)nc65)C[C@@H]4OP(N)(=O)OC[C@H]4O[C@@H](n5cc(C)c(=O)[nH]c5=O)C[C@@H]4OP(N)(=O)OC[C@H]4O[C@@H](n5cnc6c(=O)[nH]c(N)nc65)C[C@@H]4OP(N)(=O)OC[C@H]4O[C@@H](n5cnc6c(=O)[nH]c(N)nc65)C[C@@H]4OP(N)(=O)OC[C@H](COP(N)(=O)OC[C@H]4O[C@@H](n5cc(C)c(=O)[nH]c5=O)C[C@@H]4OP(N)(=O)OC[C@H]4O[C@@H](n5cnc6c(=O)[nH]c(N)nc65)C[C@@H]4OP(N)(=O)OC[C@H]4O[C@@H](n5cnc6c(=O)[nH]c(N)nc65)C[C@@H]4O)O[C@H](CO)n4ccc(=O)[nH]c4=O)O[C@H](CO)n4ccc(=O)[nH]c4=O)[C@H](n4cnc5c(=O)[nH]c(N)nc54)O3)[C@@H](COP(N)(=O)OC[C@@H](COP(N)(=O)O[C@H]3C[C@H](n4cnc5c(=O)[nH]c(N)nc54)O[C@@H]3COP(N)(=O)O[C@H]3C[C@H](n4cnc5c(=O)[nH]c(N)nc54)O[C@@H]3COC(=O)CCCC[C@@H]3SC[C@@H]4NC(=O)N[C@@H]43)O[C@H](CO)n3ccc(=O)[nH]c3=O)O2)c(=O)[nH]c1=O` (stereo partly drawn), the values for the Time with Plasma [1] and with Plasma [2] were 19.5 s and 0.5 s, respectively. The Tm in series [3] was found to be 51 °C.
On to `Cc1cn([C@H]2C[C@H](OP(N)(=O)OC[C@H]3O[C@@H](n4cnc5c(=O)[nH]c(N)nc54)C[C@@H]3OP(N)(=O)OC[C@H]3O[C@@H](n4cnc5c(=O)[nH]c(N)nc54)C[C@@H]3O)[C@@H](COP(N)(=O)OC[C@@H](COP(N)(=O)O[C@H]3C[C@H](n4cnc5c(=O)[nH]c(N)nc54)O[C@@H]3COP(N)(=O)O[C@H]3C[C@H](n4cnc5c(=O)[nH]c(N)nc54)O[C@@H]3COP(N)(=O)O[C@H]3C[C@H](n4cc(C)c(=O)[nH]c4=O)O[C@@H]3COP(N)(=O)O[C@H]3C[C@H](n4cnc5c(=O)[nH]c(N)nc54)O[C@@H]3COP(N)(=O)O[C@H]3C[C@H](n4c(C)cc(=O)[nH]c4=O)O[C@@H]3COP(N)(=O)O[C@H]3C[C@H](n4cnc5c(=O)[nH]c(N)nc54)O[C@@H]3COP(N)(=O)O[C@@H]3C[C@@H](COP(N)(=O)O[C@H]4C[C@H](n5cc(C)c(=O)[nH]c5=O)O[C@@H]4COP(N)(=O)O[C@H]4C[C@H](n5cc(C)c(=O)[nH]c5=O)O[C@@H]4COP(N)(=O)O[C@H]4C[C@H](n5cnc6c(=O)[nH]c(N)nc65)O[C@@H]4COP(N)(=O)O[C@H]4C[C@H](n5cnc6c(=O)[nH]c(N)nc65)O[C@@H]4COC(=O)CCCC[C@@H]4SC[C@@H]5NC(=O)N[C@@H]54)O[C@H]3n3cnc4c(=O)[nH]c(N)nc43)O[C@H](CN3CCNCC3)n3ccc(=O)[nH]c3=O)O2)c(=O)[nH]c1=O` (stereo partly drawn), for which the Time is given as 22.5 s in the series on Plasma [1] and 3.5 s in the series on Plasma [2]. This compound yielded a Kd at Prothrombin of 1000 nM. Moreover, in series [3], the Tm was determined as 44.8 °C.
For `Cc1cn([C@H]2C[C@H](OP(N)(=O)OC[C@H]3O[C@@H](n4cnc5c(=O)[nH]c(N)nc54)C[C@@H]3OP(N)(=O)OC[C@H]3O[C@@H](n4cnc5c(=O)[nH]c(N)nc54)C[C@@H]3O)[C@@H](COP(N)(=O)O[C@H]3C[C@H](n4cc(C)c(=O)[nH]c4=O)O[C@@H]3COP(N)(=O)O[C@H]3C[C@H](n4cnc5c(=O)[nH]c(N)nc54)O[C@@H]3COP(N)(=O)O[C@H]3C[C@H](n4cnc5c(=O)[nH]c(N)nc54)O[C@@H]3COP(N)(=O)O[C@H]3C[C@H](n4cc(C)c(=O)[nH]c4=O)O[C@@H]3COP(N)(=O)O[C@H]3C[C@H](n4cnc5c(=O)[nH]c(N)nc54)O[C@@H]3COP(N)(=O)OC[C@@H](COP(N)(=O)O[C@H]3C[C@H](n4cnc5c(=O)[nH]c(N)nc54)O[C@@H]3COP(N)(=O)O[C@@H]3C[C@@H](COP(N)(=O)O[C@H]4C[C@H](n5cc(C)c(=O)[nH]c5=O)O[C@@H]4COP(N)(=O)O[C@H]4C[C@H](n5c(C)cc(=O)[nH]c5=O)O[C@@H]4COP(N)(=O)O[C@H]4C[C@H](n5cnc6c(=O)[nH]c(N)nc65)O[C@@H]4COP(N)(=O)O[C@H]4C[C@H](n5cnc6c(=O)[nH]c(N)nc65)O[C@@H]4COC(=O)CCCC[C@@H]4SC[C@@H]5NC(=O)N[C@@H]54)O[C@H]3n3cnc4c(=O)[nH]c(N)nc43)O[C@H](CN3CCNCC3)n3ccc(=O)[nH]c3=O)O2)c(=O)[nH]c1=O` (stereo partly drawn) the same measures were 31.2 s, 12.2 s, 52.6 nM and 45.2 °C.
For `Cc1cn([C@H]2C[C@H](OP(N)(=O)OC[C@@H]3C[C@@H](OP(N)(=O)OC[C@H]4O[C@@H](n5cnc6c(=O)[nH]c(N)nc65)C[C@@H]4OP(N)(=O)OC[C@H]4O[C@@H](n5cc(C)c(=O)[nH]c5=O)C[C@@H]4OP(N)(=O)OC[C@H]4O[C@@H](n5cnc6c(=O)[nH]c(N)nc65)C[C@@H]4OP(N)(=O)OC[C@H]4O[C@@H](n5cc(C)c(=O)[nH]c5=O)C[C@@H]4OP(N)(=O)OC[C@H]4O[C@@H](n5cnc6c(=O)[nH]c(N)nc65)C[C@@H]4OP(N)(=O)OC[C@H]4O[C@@H](n5cnc6c(=O)[nH]c(N)nc65)C[C@@H]4OP(N)(=O)OC[C@H](COP(N)(=O)OC[C@H]4O[C@@H](n5cc(C)c(=O)[nH]c5=O)C[C@@H]4OP(N)(=O)OC[C@H]4O[C@@H](n5cnc6c(=O)[nH]c(N)nc65)C[C@@H]4OP(N)(=O)OC[C@H]4O[C@@H](n5cnc6c(=O)[nH]c(N)nc65)C[C@@H]4O)O[C@H](CO)n4ccc(=O)[nH]c4=O)[C@H](n4cnc5c(=O)[nH]c(N)nc54)O3)[C@@H](COP(N)(=O)OC[C@@H](COP(N)(=O)O[C@H]3C[C@H](n4cnc5c(=O)[nH]c(N)nc54)O[C@@H]3COP(N)(=O)O[C@H]3C[C@H](n4cnc5c(=O)[nH]c(N)nc54)O[C@@H]3COC(=O)CCCC[C@@H]3SC[C@@H]4NC(=O)N[C@@H]43)O[C@H](CO)n3ccc(=O)[nH]c3=O)O2)c(=O)[nH]c1=O` (stereo partly drawn), the values for the Time in the series with Plasma [1] and in the series with Plasma [2] were 19.4 s and 0.4 s, respectively. Besides, the Tm in series [3] was 47.4 °C.
In turn, `Cc1cn([C@H]2C[C@H](OP(N)(=O)OC[C@@H]3C[C@@H](OP(N)(=O)OC[C@H]4O[C@@H](n5cnc6c(=O)[nH]c(N)nc65)C[C@@H]4OP(N)(=O)OC[C@H]4O[C@@H](n5ccc(=O)[nH]c5=O)[C@H](O)[C@@H]4OP(N)(=O)OC[C@H]4O[C@@H](n5cnc6c(=O)[nH]c(N)nc65)C[C@@H]4OP(N)(=O)OC[C@H]4O[C@@H](n5cc(C)c(=O)[nH]c5=O)C[C@@H]4OP(N)(=O)OC[C@H]4O[C@@H](n5cnc6c(=O)[nH]c(N)nc65)C[C@@H]4OP(N)(=O)OC[C@H]4O[C@@H](n5cnc6c(=O)[nH]c(N)nc65)C[C@@H]4OP(N)(=O)OC[C@H]4O[C@@H](n5cc(C)c(=O)[nH]c5=O)C[C@@H]4OP(N)(=O)OC[C@H]4O[C@@H](n5cc(C)c(=O)[nH]c5=O)C[C@@H]4OP(N)(=O)OC[C@H]4O[C@@H](n5cnc6c(=O)[nH]c(N)nc65)C[C@@H]4OP(N)(=O)OC[C@H]4O[C@@H](n5cnc6c(=O)[nH]c(N)nc65)C[C@@H]4O)[C@H](n4cnc5c(=O)[nH]c(N)nc54)O3)[C@@H](COP(N)(=O)O[C@H]3C[C@H](n4cc(C)c(=O)[nH]c4=O)O[C@@H]3COP(N)(=O)O[C@H]3C[C@H](n4cnc5c(=O)[nH]c(N)nc54)O[C@@H]3COP(N)(=O)O[C@H]3C[C@H](n4cnc5c(=O)[nH]c(N)nc54)O[C@@H]3CO)O2)c(=O)[nH]c1=O` (stereo partly drawn) returned a Kd at Prothrombin of 37 nM. This lies in the double-digit nanomolar range.
For the compound `Cc1cn([C@H]2C[C@H](OP(N)(=O)OC[C@@H]3C[C@@H](OP(N)(=O)OC[C@H]4O[C@@H](n5cnc6c(=O)[nH]c(N)nc65)C[C@@H]4OP(N)(=O)OC[C@H]4O[C@@H](n5ccc(=O)[nH]c5=O)[C@H](O)[C@@H]4OP(N)(=O)OC[C@H]4O[C@@H](n5cnc6c(=O)[nH]c(N)nc65)[C@H](O)[C@@H]4OP(N)(=O)OC[C@H]4O[C@@H](n5ccc(=O)[nH]c5=O)[C@H](O)[C@@H]4OP(N)(=O)OC[C@H]4O[C@@H](n5cnc6c(=O)[nH]c(N)nc65)C[C@@H]4OP(N)(=O)OC[C@H]4O[C@@H](n5cnc6c(=O)[nH]c(N)nc65)C[C@@H]4OP(N)(=O)OC[C@H]4O[C@@H](n5ccc(=O)[nH]c5=O)[C@H](O)[C@@H]4OP(N)(=O)OC[C@H]4O[C@@H](n5cc(C)c(=O)[nH]c5=O)C[C@@H]4OP(N)(=O)OC[C@H]4O[C@@H](n5cnc6c(=O)[nH]c(N)nc65)C[C@@H]4OP(N)(=O)OC[C@H]4O[C@@H](n5cnc6c(=O)[nH]c(N)nc65)C[C@@H]4O)[C@H](n4cnc5c(=O)[nH]c(N)nc54)O3)[C@@H](COP(N)(=O)O[C@H]3[C@@H](O)[C@H](n4ccc(=O)[nH]c4=O)O[C@@H]3COP(N)(=O)O[C@H]3C[C@H](n4cnc5c(=O)[nH]c(N)nc54)O[C@@H]3COP(N)(=O)O[C@H]3C[C@H](n4cnc5c(=O)[nH]c(N)nc54)O[C@@H]3COC(=O)CCCC[C@@H]3SC[C@@H]4NC(=O)N[C@@H]43)O2)c(=O)[nH]c1=O` (stereo partly drawn), the Time came to 19 s with Plasma [1] and 0 s with Plasma [2]. Also, the Tm in series [3] was determined as 29.7 °C.
